STEP inh – STEP (human) phosphatase inhibition. P54829. recombinant STEP, OMFP fluorogenic substrate, fluorescence. inhibition, % at 20 µM. 360,000 tested, 0.25% active. AID 588621;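 active = inhibition at 20 µM, scaled per plate between control wells, above about 37%, limit read from the data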;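 note: 0% = DMSO with enzyme and substrate and 100% = substrate only without enzyme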
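System: isolated STEP enzyme; schedule: 20 min enzyme reaction at room temperature, protected from light; medium: Bis-Tris buffer pH 6.0, 2.5 mM DTT, 0.005% Tween 20; signal: fluorescence, 480/540 nm; dosing: single compound dose of 20 µM, 1% DMSO final; also added: OMFP substrate, 25 µM final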
LMPTP block – LMPTP (human) inhibition; P24666; recombinant LMPTP-A, OMFP fluorogenic substrate, fluorescence intensity; inhibition, % at 20 µM; 360,000 tested, 0.22% active; AID 651560;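 active = compounds that cut the enzyme signal by at least half of the control window in the single-dose screen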;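 note: plate controls were DMSO wells with enzyme plus substrate for no effect and substrate without enzyme for full effect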
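Assay system: LMPTP-A phosphatase enzyme | Input: 0.625 nM enzyme | Also added: Fluorogenic phosphatase substrate OMFP at 400 µM final | Compound dosing: One test concentration per compound, 20 µM, with 3% DMSO overall | Schedule: 50 min enzyme reaction at room temperature, protected from light | Signal: Fluorescence intensity | Benchmarks: no-enzyme and uninhibited controls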
SUMO1 PPI mod – SUMO1-SIM interaction modulation. P63165. SUMO1 binding to a labelled peptide, TR-FRET, 1 h. inhibition, % at 20 µM. 360,000 tested, 0.33% active; in the data active = inhibition above about 37%
Rpn11 inh – Rpn11 (human) deubiquitinase inhibition; 360,000 tested, 0.59% active; inhibition, % at 20 µM; O00487; AID 588493; human 26S proteasome, Ub4-pepOG fluorescence polarization; 20S core pre-blocked with epoxomicin;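 active = inhibition at 20 µM, scaled to each plate's controls, above about 33%, limit read from the data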
DNMT1 block – blocks human DNA methyltransferase DNMT1; P26358; DNMT1 molecular beacon, Hinp1I cleavage, fluorescence; inhibition (reported as % activation of signal), % at 10 µM; 360,000 tested, 0.83% active; in the data active = inhibition above about 50%
Target sequence (P26358 504-1616 limits assumed): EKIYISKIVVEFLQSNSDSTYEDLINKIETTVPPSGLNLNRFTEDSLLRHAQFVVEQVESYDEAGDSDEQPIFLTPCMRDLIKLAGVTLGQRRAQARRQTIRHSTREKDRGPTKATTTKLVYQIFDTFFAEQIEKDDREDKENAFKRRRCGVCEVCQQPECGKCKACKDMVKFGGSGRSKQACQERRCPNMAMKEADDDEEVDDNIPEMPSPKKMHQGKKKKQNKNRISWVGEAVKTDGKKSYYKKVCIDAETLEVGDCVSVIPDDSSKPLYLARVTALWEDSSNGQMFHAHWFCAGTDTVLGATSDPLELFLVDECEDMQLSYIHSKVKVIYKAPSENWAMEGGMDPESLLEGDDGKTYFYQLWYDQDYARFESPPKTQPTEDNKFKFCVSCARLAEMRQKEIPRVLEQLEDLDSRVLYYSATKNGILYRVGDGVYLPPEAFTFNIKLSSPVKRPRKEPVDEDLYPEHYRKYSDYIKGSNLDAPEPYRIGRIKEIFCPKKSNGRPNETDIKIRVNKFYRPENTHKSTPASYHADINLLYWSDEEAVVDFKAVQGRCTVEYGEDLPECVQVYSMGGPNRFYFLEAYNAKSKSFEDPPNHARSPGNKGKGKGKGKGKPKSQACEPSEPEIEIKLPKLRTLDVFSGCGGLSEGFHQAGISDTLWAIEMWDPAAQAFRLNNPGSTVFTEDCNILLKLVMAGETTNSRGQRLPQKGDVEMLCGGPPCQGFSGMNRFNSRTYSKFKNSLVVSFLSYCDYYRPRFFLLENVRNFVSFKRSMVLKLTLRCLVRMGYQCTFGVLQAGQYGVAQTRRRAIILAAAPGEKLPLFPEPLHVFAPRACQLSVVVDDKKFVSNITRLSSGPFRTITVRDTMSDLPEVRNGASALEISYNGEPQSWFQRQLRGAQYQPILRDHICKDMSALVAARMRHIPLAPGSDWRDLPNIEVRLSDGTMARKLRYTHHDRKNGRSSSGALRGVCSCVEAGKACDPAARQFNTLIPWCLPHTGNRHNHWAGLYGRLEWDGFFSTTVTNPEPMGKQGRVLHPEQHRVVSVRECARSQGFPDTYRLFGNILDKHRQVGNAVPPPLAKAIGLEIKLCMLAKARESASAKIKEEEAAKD
Scp-1 inhibitor – Scp-1 (human) phosphatase inhibition | Q9GZU7 | Recombinant Scp1, phosphopeptide, malachite green phosphate absorbance | inhibition, % at 20 µM | 340,000 tested, 0.88% active | AID 493091;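 active = inhibition above about 50% at 20 µM, limit read from the data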;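 note: plate controls were DMSO wells with enzyme for no effect and wells lacking enzyme for full effect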
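Material: truncated SCP-1 phosphatase (76-261aa) / Buffer or medium: 50 mM Tris acetate pH 5.5, 0.005% Tween-20, 10 mM MgCl2 / Compound dosing: one concentration, 20 µM, with 1.0% DMSO / Incubation: 45 min room-temperature reaction, 5 min colour, 30 min stabiliser / Detection: colorimetric free-phosphate detection, absorbance 630 nm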
Rpn11 confirm – Rpn11 inhibition confirmation, single concentration; inhibition, % at 20 µM; purified human 26S proteasome, Ub4-pepOG fluorescence polarization; proteasome pretreated with epoxomicin; AID 602318; 1,900 tested, 29% active; shares compounds with Rpn11 inh
MMP-2 inh – counter-screen for RPN11 inhibitors: inhibition of human MMP-2; shares compounds with Rpn11 inh; recombinant MMP-2, FRET peptide cleavage fluorescence; inhibition, % at 20 µM; 1,900 tested, 4% active; AID 602330;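 note: human MMP-2 activated beforehand with APMA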
Thrombin inh – blocks bovine thrombin, flagging nonselective RPN11 hits | shares compounds with Rpn11 inh | bovine thrombin cleavage of Ub4-pepOG, fluorescence polarization | inhibition, % at 20 µM | 1,900 tested, 13% active | AID 602333;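 active = mean inhibition at least 40% at 20 µM, or signal 3 deviations below plate average, so some actives read negative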;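 note: plate controls were thrombin with DMSO for no effect and buffer wells lacking thrombin for full effect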
* = called active by the depositor; nt = no result shown. This is a sample that favours compounds with a hit; in the whole collection about 2.3% have one here. Cut-off read from the data, not from the text of the source, unless noted: active = inhibition above about 40%; inactive = the rest.

SMILES	STEP inh	LMPTP block	SUMO1 PPI mod	Rpn11 inh	DNMT1 block	Scp-1 inhibitor	Rpn11 confirm	MMP-2 inh	Thrombin inh
COc1ccc(N=NC2=C(O)CC(C)(C)CC2=O)c(OC)c1	1	9	-67	94*	1	0	88*	-8	69*
COc1ccccc1NC(=O)C(C)OC(=O)C1CC(=O)N(c2ccc3c(c2)OCCO3)C1 (stereo unspecified)	0	0	2	5	2	-7	nt	nt	nt
Cc1cc(N/N=C/c2ccc([N+](=O)[O-])o2)nc2ccccc12	5	6	-21	51*	-1	-2	25	-12	10
COc1cccc(C(=O)NNC(=O)c2ccc(NS(=O)(=O)c3cccs3)cc2)c1OC	-1	-1	8	-2	1	-3	nt	nt	nt
COc1cc(-c2nnc(COC(=O)c3cc(C)no3)o2)cc(OC)c1OC	1	-1	5	-2	-3	-5	nt	nt	nt
O=C(CSc1nc(=O)n2ccccc2n1)NC1CCCCC1	1	0	2	3	0	-3	nt	nt	nt
O=C(O)CSc1ncnc2scc(-c3ccc(Br)cc3)c12	-2	-1	-1	51*	1	-1	37	-1	25
COc1ccc(-n2ccc(=O)c(C(=O)Nc3ccc(S(=O)(=O)Nc4nccs4)cc3)n2)cc1	1	7	-6	48*	4	1	2	68*	19
Cc1ccc(/C=C(\C#N)C(=O)Nc2c(C)cccc2C)s1	0	0	-22	85*	-2	10	96*	-8	80*
CCOC(=O)/C=c1\s/c(=C\c2ccc(C(F)(F)F)cc2)c(=O)n1CC(=O)NCc1ccco1	1	-1	-7	49*	10	1	36	-29	38
CCCN(CCC)CC(O)Cn1cc(/C=C/C(=O)c2ccccc2)c2ccccc21 (stereo unspecified)	3	11	-21	39*	0	-3	5	-22	12
Oc1ccc(C[C@H]2CN([C@@H](Cc3ccccc3)CN3CCC[C@@H]3CN3C(=S)NC[C@@H]3Cc3ccccc3)C(=S)N2CC2CCCCC2)cc1	8	6	10	0	-8	nt	nt	nt	nt
COc1ccc(C(=O)CSc2nnc(NC(=O)C3CC(=O)N(c4ccccc4)C3)s2)cc1 (stereo unspecified)	4	1	-1	44*	6	17	13	2	-4
CCCCN(Cc1ccccc1)C(=O)C1CCC(=O)N(CCc2ccccn2)C1 (stereo unspecified)	0	4	-1	-2	3	-5	nt	nt	nt
COc1ccc(N2CCc3c(C)nc4c(OC)cccc4c32)cc1	-1	1	-34	43*	8	3	-15	-25	-2
CCOc1ccc(NC(=O)CN(C)C(=O)c2ccccc2SCc2c(C)noc2C)cc1OCC	1	-9	-27	-6	-1	-6	nt	nt	nt
CCOc1ccccc1C(=O)N/N=C/c1coc2ccc(Cl)cc2c1=O	1	-1	-10	14	6	-8	nt	nt	nt
O=C(NCc1cccnc1)c1ccccc1CCc1ccccc1	0	-1	-1	-6	0	15	nt	nt	nt
CCOC(=O)N1CCN(CC(O)COc2ccc3c(c2)CCC3)CC1 (stereo unspecified)	3	0	4	-4	-1	-8	nt	nt	nt
NS(=O)(=O)c1ccc(N2CCN(C(=O)C3COc4ccccc4O3)CC2)nc1 (stereo unspecified)	2	-1	5	0	0	1	nt	nt	nt
Cc1ccccc1N=Cc1cc2c(cc1O)OC(N)=C(C#N)C2c1ccccc1 (stereo unspecified)	-6	1	-7	66*	-7	-4	96*	5	93*
Cc1cccc(CNC(=O)c2ccccc2N)c1	-2	-1	4	198*	-3	-6	-7	-5	-7
CC(/C=N/Nc1nc(C)cc(C)n1)=C\c1ccc(C(C)C)cc1	-2	0	-10	4	2	-5	nt	nt	nt
Cc1cc(C)c2c(=O)[nH]c(=O)n(Cc3ccccc3)c2n1	-4	0	15	80*	2	-4	95*	30	50*
O=C(Nc1ccc(Cl)cc1)Nc1ccccc1Sc1ncc([N+](=O)[O-])s1	4	2	-20	44*	8	-11	-9	30	-19
SMILES	STEP inh	LMPTP block	SUMO1 PPI mod	Rpn11 inh	DNMT1 block	Scp-1 inhibitor	Rpn11 confirm	MMP-2 inh	Thrombin inh
Cc1c(C)c2ccc(OC(C)C(=O)NCCCN3CCOCC3)c(C)c2oc1=O (stereo unspecified)	-3	-1	-7	5	-1	-5	nt	nt	nt
N#Cc1c(NC(=O)c2ccc(Br)o2)n(-c2ccccc2)c2nc3ccccc3nc12	5	10	36	58*	51*	25	6	-33	-14
CCOc1ccc(/C=N/NC(=O)c2cc(-c3ccco3)nc3ccccc23)cc1	2	1	-4	4	-10	-1	nt	nt	nt
CCOc1cc(/C=N/NC(=O)C(=O)NCCCOC(C)C)cc(Br)c1O	0	-4	-2	-6	1	-9	nt	nt	nt
COc1cc(/C=N/NC(=O)Cc2nnc(NC(=O)c3ccccc3)s2)ccc1O	-2	2	28	31	1	-16	nt	nt	nt
O=C(Nc1nc2ccc(S(=O)(=O)N3CCCCC3)cc2s1)c1cccnc1	0	2	-1	54*	-3	2	6	-9	-2
CCOC(=O)N/N=C(\C)c1ccccc1OC(F)F	-4	-3	4	-6	2	-3	nt	nt	nt
O=C1S/C(=C/c2ccc(N3CCOCC3)o2)C(=O)N1Cc1ccc(F)cc1	-15	0	-31	nt	3	7	nt	nt	nt
Cc1occc1C(=O)/C(C#N)=C/c1ccc(O)c(Br)c1	1	-2	-17	143*	5	-8	116*	-24	101*
O=C(O)c1cccc(Nc2nc3ccccc3nc2NS(=O)(=O)c2ccc(F)cc2)c1	1	-2	8	1	0	1	nt	nt	nt
COc1ccc(OCCCC(=O)Nc2nc(C)c(C(C)=O)s2)cc1	-2	-1	-5	-3	-2	-6	nt	nt	nt
N#CC(C(=O)Nc1ccccc1)=C1Nc2ccccc2N1	-1	1	10	-10	-1	-6	nt	nt	nt

Assay outcomes as filed in PubChem.
